# Assay results reported in ChEMBL document CHEMBL3875153, “Design and synthesis of isatin/triazole conjugates that induce apoptosis and inhibit migration of MGC-803 cells” (Eur J Med Chem, 2016).
# Activity calls are given as the source filed them. The calls are words filed in the database; no cut-off is given here.
# What was measured:
# [1] = Cytotoxicity against human TE1 cells assessed as growth inhibition after 72 hrs by CCK8 assay; assay type: functional, cell-based, TE-1; settings: Homo sapiens, TE-1, 72 h; read-out: IC50
# How it was run: (§1)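 Exponentially growing cells were trypsinized and seeded at 2 × 10^4 cells/mL (100 µL/well). After 24 h, medium was replaced with compound at 0.5–256 µM (twofold steps). Plates were incubated 72 h at 37 °C, 5% CO2, then with CCK-8 for 4 h. A450 was read. Three independent runs; IC50 given as mean and SD.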
# [2] = Cytotoxicity against human MCF7 cells assessed as growth inhibition after 72 hrs by CCK8 assay; assay type: functional, cell-based; settings: Homo sapiens, MCF7, 72 h; read-out: IC50; how it was run: as §1
# [3] = Cytotoxicity against human SW780 cells assessed as growth inhibition after 72 hrs by CCK8 assay; assay type: functional, cell-based; settings: Homo sapiens, SW780, 72 h; read-out: IC50; how it was run: as §1
# [4] = Cytotoxicity against human MGC803 cells assessed as growth inhibition after 72 hrs by CCK8 assay; assay type: functional, cell-based, MGC-803; settings: Homo sapiens, MGC-803, 72 h; read-out: IC50; how it was run: as §1
# [5] = Cytotoxicity against human HL-7702 cells assessed as growth inhibition after 72 hrs by CCK8 assay; assay type: toxicity, cell-based, L02; settings: human, HL-7702 cells; how it was run: as §1
# [6] = Cytotoxicity against human GES-1 cells assessed as growth inhibition after 72 hrs by CCK8 assay; assay type: toxicity, cell-based, GES1; settings: human, GES-1 cells; how it was run: as §1
# MGC-803 [7] = test: Induction of morphological changes in human MGC803 cells assessed as cell rounding up at 5 to 20 uM after 24 hrs by Hoechst 33258 staining based confocal microscopic analysis; assay type: functional
# How it was run: (§2)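 MGC-803 cells grown on glass slides to about 70% confluence, treated 24 h at 0, 5, 10, 20 µM. PBS-washed, stained 20 min in dark with 10 µg/mL Hoechst 33258 containing 0.1% Triton X-100, washed, mounted, imaged by laser scanning confocal microscopy. Cell morphology also viewed by inverted microscope.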
# MGC-803 [8] = test: Induction of morphological changes in human MGC803 cells assessed as cell debris at 5 to 20 uM after 24 hrs by Hoechst 33258 staining based confocal microscopic analysis; assay type: functional; how it was run: as §2
# MGC-803 [9] = test: Induction of morphological changes in human MGC803 cells assessed as chromatin condensation at 5 to 20 uM after 24 hrs by Hoechst 33258 staining based confocal microscopic analysis; assay type: functional, cell-based; how it was run: as §2
# MGC-803 [10] = test: Induction of morphological changes in human MGC803 cells assessed as nuclear condensation at 5 to 20 uM after 24 hrs by Hoechst 33258 staining based confocal microscopic analysis; assay type: functional, cell-based; how it was run: as §2
# MGC-803 [11] = test: Induction of morphological changes in human MGC803 cells assessed as nuclear fragmentation at 5 to 20 uM after 24 hrs by Hoechst 33258 staining based confocal microscopic analysis; assay type: functional, cell-based; how it was run: as §2
# [12] = Cell cycle arrest in human MGC803 cells assessed as accumulation at G0/G1 phase at 5 uM after 24 hrs by propidium iodide staining based flow cytometry (reference value: 54.77%); assay type: functional; settings: MGC-803
# [13] = Cell cycle arrest in human MGC803 cells assessed as accumulation at S phase at 5 uM after 24 hrs by propidium iodide staining based flow cytometry (reference value: 21.32%); assay type: functional; settings: MGC-803
# [14] = Cell cycle arrest in human MGC803 cells assessed as accumulation at G2/M phase at 5 uM after 24 hrs by propidium iodide staining based flow cytometry (reference value: 20.66%); assay type: functional; settings: MGC-803
# [15] = Cell cycle arrest in human MGC803 cells assessed as accumulation at G0/G1 phase at 10 uM after 24 hrs by propidium iodide staining based flow cytometry (reference value: 54.77%); assay type: functional; settings: MGC-803
# [16] = Cell cycle arrest in human MGC803 cells assessed as accumulation at S phase at 10 uM after 24 hrs by propidium iodide staining based flow cytometry (reference value: 21.32%); assay type: functional; settings: MGC-803
# [17] = Cell cycle arrest in human MGC803 cells assessed as accumulation at G2/M phase at 10 uM after 24 hrs by propidium iodide staining based flow cytometry (reference value: 20.66%); assay type: functional; settings: MGC-803
# [18] = Cell cycle arrest in human MGC803 cells assessed as accumulation at G0/G1 phase at 20 uM after 24 hrs by propidium iodide staining based flow cytometry (reference value: 54.77%); assay type: functional; settings: MGC-803
# [19] = Cell cycle arrest in human MGC803 cells assessed as accumulation at S phase at 20 uM after 24 hrs by propidium iodide staining based flow cytometry (reference value: 21.32%); assay type: functional; settings: MGC-803
# [20] = Cell cycle arrest in human MGC803 cells assessed as accumulation at G2/M phase at 20 uM after 24 hrs by propidium iodide staining based flow cytometry (reference value: 20.66%); assay type: functional; settings: MGC-803
# [21] = Cell cycle arrest in human MGC803 cells assessed as accumulation at G2/M phase after 24 hrs by propidium iodide staining based flow cytometry; assay type: functional; settings: MGC-803
# MGC-803 [22] = test: Induction of apoptosis in human MGC803 cells after 24 hrs by Annexin-V FITC/propidium iodide staining based flow cytometry; assay type: functional, cell-based
# MGC-803 [23] = test: Induction of apoptosis in human MGC803 cells assessed as early apoptotic cells at 5 uM after 24 hrs by Annexin-V FITC/propidium iodide staining based flow cytometry (reference value: 0.9 +/- 0.3%); assay type: functional
# MGC-803 [24] = test: Induction of apoptosis in human MGC803 cells assessed as late apoptotic cells at 5 uM after 24 hrs by Annexin-V FITC/propidium iodide staining based flow cytometry (reference value: 0.4 +/- 0.5%); assay type: functional
# MGC-803 [25] = test: Induction of apoptosis in human MGC803 cells assessed as early apoptotic cells at 10 uM after 24 hrs by Annexin-V FITC/propidium iodide staining based flow cytometry (reference value: 0.9 +/- 0.3%); assay type: functional
# MGC-803 [26] = test: Induction of apoptosis in human MGC803 cells assessed as late apoptotic cells at 10 uM after 24 hrs by Annexin-V FITC/propidium iodide staining based flow cytometry (reference value: 0.4 +/- 0.5%); assay type: functional
# MGC-803 [27] = test: Induction of apoptosis in human MGC803 cells assessed as early apoptotic cells at 20 uM after 24 hrs by Annexin-V FITC/propidium iodide staining based flow cytometry (reference value: 0.9 +/- 0.3%); assay type: functional
# MGC-803 [28] = test: Induction of apoptosis in human MGC803 cells assessed as late apoptotic cells at 20 uM after 24 hrs by Annexin-V FITC/propidium iodide staining based flow cytometry (reference value: 0.4 +/- 0.5%); assay type: functional
# MGC-803 [29] = test: Induction of ROS generation in human MGC803 cells at 5 uM after 24 hrs by DCFH-DA staining based flow cytometry (reference value: 2.84%); assay type: functional
# How it was run: (§3)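 MGC-803 cells exposed to 0, 5, 10, 20 µM for 24 h, collected, then loaded with DCFH-DA (10 µM) for 30 min at 37 °C. Washed three times in serum-free medium; DCF green fluorescence quantified by flow cytometry as percent fluorescent cells.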
# MGC-803 [30] = test: Induction of ROS generation in human MGC803 cells at 10 uM after 24 hrs by DCFH-DA staining based flow cytometry (reference value: 2.84%); assay type: functional; how it was run: as §3
# MGC-803 [31] = test: Induction of ROS generation in human MGC803 cells at 20 uM after 24 hrs by DCFH-DA staining based flow cytometry (reference value: 2.84%); assay type: functional; how it was run: as §3
# MGC-803 [32] = test: Induction of ROS generation in human MGC803 cells after 24 hrs by DCFH-DA staining based flow cytometry; assay type: functional, cell-based; how it was run: as §3
# MGC-803 [33] = test: Inhibition of LSD1 expression in human MGC803 cells after 24 hrs by Western blot method; assay type: functional, cell-based
# How it was run: (§4)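 Cells given 0, 5, 10, 20 µM for 24 h, lysed 30 min in RIPA buffer (50 mM Tris-HCl pH 7.5, 150 mM NaCl, detergents) with protease inhibitors. Cleared lysate protein measured by BCA, resolved by SDS-PAGE, moved to nitrocellulose. Membranes blocked in 5% milk, probed with primary antibodies overnight at 4 °C, then secondary (1:5000) 2 h. ECL detection.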
# MGC-803 [34] = test: Induction of apoptosis in human MGC803 cells assessed as activation of Bax protein expression at 5 to 20 uM after 24 hrs by Western blot method; assay type: functional, cell-based; how it was run: as §4
# MGC-803 [35] = test: Induction of apoptosis in human MGC803 cells assessed as inhibition of Bcl2 protein expression at 5 to 20 uM after 24 hrs by Western blot method; assay type: functional, cell-based; how it was run: as §4
# MGC-803 [36] = test: Induction of apoptosis in human MGC803 cells assessed as inhibition of Mcl1 protein expression at 5 to 20 uM after 24 hrs by Western blot method; assay type: functional, cell-based; how it was run: as §4
# MGC-803 [37] = test: Induction of apoptosis in human MGC803 cells assessed as increase in PARP cleavage at 5 to 20 uM after 24 hrs by Western blot method; assay type: functional, cell-based; how it was run: as §4
# MGC-803 [38] = test: Induction of apoptosis in human MGC803 cells assessed as increase in caspase-8 cleavage at 5 to 20 uM after 24 hrs by Western blot method; assay type: functional, cell-based; how it was run: as §4
# MGC-803 [39] = test: Induction of apoptosis in human MGC803 cells assessed as increase in caspase-9 cleavage at 5 to 20 uM after 24 hrs by Western blot method; assay type: functional, cell-based; how it was run: as §4
# MGC-803 [40] = test: Induction of apoptosis in human MGC803 cells assessed as increase in caspase-3 protein expression at 5 to 20 uM after 24 hrs by Western blot method; assay type: functional, cell-based; how it was run: as §4
# MGC-803 [41] = test: Induction of apoptosis in human MGC803 cells assessed as increase in caspase-6 protein expression at 5 to 20 uM after 24 hrs by Western blot method; assay type: functional, cell-based; how it was run: as §4
# MGC-803 [42] = test: Induction of apoptosis in human MGC803 cells assessed as increase in caspase-7 protein expression at 5 to 20 uM after 24 hrs by Western blot method; assay type: functional, cell-based; how it was run: as §4
# MGC-803 [43] = test: Anti-migratory activity against human MGC803 cells after 24 hrs by Hoechst 33258 staining based transwell assay; assay type: functional, cell-based
# How it was run: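 MGC-803 cells, 10,000 per upper chamber in 100 µL medium with 1% FBS plus compound (0, 2, 4, 8 µM). Lower chamber held medium with 20% FBS as chemoattractant. After 24 h, chambers PBS-washed, cells stained with Hoechst 33258 (10 µg/mL), migrated cells counted by high content screening.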
smiles,measurement,setting,value
O=C(Cn1cc(CN2C(=O)C(=O)c3c(Cl)ccc(Cl)c32)nn1)NC1CCCCC1,IC50,[1],25.2 µM
same,IC50,[2],51.8 µM
same,IC50,[3],93.3 µM
same,IC50,[4],17.4 µM
same,IC50 at 72 h,[5],83.9 µM
same,IC50 at 72 h,[6],47.4 µM
O=C(Cn1cc(CN2C(=O)C(=O)c3c(Cl)ccc(Cl)c32)nn1)Nc1ccccc1,IC50,[1],30.6 µM
same,IC50,[2],38.5 µM
same,IC50,[3],27 µM
same,IC50,[4],17.5 µM
same,IC50 at 72 h,[5],24.9 µM
same,IC50 at 72 h,[6],24.9 µM
O=C(Cn1cc(CN2C(=O)C(=O)c3c(Cl)ccc(Cl)c32)nn1)OC1CCCCC1,IC50,[1],14.2 µM
same,IC50,[2],18.9 µM
same,IC50,[3],25.2 µM
same,IC50,[4],9.78 µM
same,IC50 at 72 h,[5],40.3 µM
same,IC50 at 72 h,[6],36 µM
same,Activity,MGC-803 [7],Active
same,Activity,MGC-803 [8],Active
same,Activity,MGC-803 [9],Active
same,Activity,MGC-803 [10],Active
same,Activity,MGC-803 [11],Active
same,Activity,[12],48.7%
same,Activity,[13],21.5%
same,Activity,[14],24.1%
same,Activity,[15],40.3%
same,Activity,[16],24%
same,Activity,[17],28.7%
same,Activity,[18],34.8%
same,Activity,[19],23.5%
same,Activity,[20],32.3%
same,Activity,[21],Dose-dependent effect
same,Activity,MGC-803 [22],Dose-dependent effect
same,Activity,MGC-803 [23],7.8%
same,Activity,MGC-803 [24],5%
same,Activity,MGC-803 [25],10.3%
same,Activity,MGC-803 [26],5.7%
same,Activity,MGC-803 [27],18%
same,Activity,MGC-803 [28],4.5%
same,Activity,MGC-803 [29],6.04%
same,Activity,MGC-803 [30],10.3%
same,Activity,MGC-803 [31],19.3%
same,Activity,MGC-803 [32],Dose-dependent effect
same,inhibition,MGC-803 [33],Dose-dependent effect
same,Activity,MGC-803 [34],Active
same,inhibition,MGC-803 [35],Active
same,inhibition,MGC-803 [36],Active
same,Activity,MGC-803 [37],Active
same,Activity,MGC-803 [38],Active
same,Activity,MGC-803 [39],Active
same,Activity,MGC-803 [40],Active
same,Activity,MGC-803 [41],Active
same,Activity,MGC-803 [42],Active
same,Activity,MGC-803 [43],Dose-dependent effect
